# Experimental data from different studies.
# Lines come from different studies, so protocols differ.
# Observed: enzyme activity
# Action: inhibitor
# PDGFRA D842V: Platelet-derived growth factor receptor alpha (PDGFRA, Homo sapiens, UniProt P16234, D842V)
# PDGFRA: Platelet-derived growth factor receptor alpha (PDGFRA, Homo sapiens, UniProt P16234)
SMILES,target,method,tested at,inhibition [%]
COc1cc2ncnc(Nc3ccc(Oc4ccccc4)cc3C)c2cc1OC,PDGFRA D842V,,1 µM,-1
CNC(=O)c1cc(Oc2ccc(NC(=O)Nc3ccc(Cl)c(C(F)(F)F)c3)cc2)ccn1,"Platelet-derived growth factor receptor alpha (PDGFRA, Homo sapiens, UniProt P16234, V561D)",,0.3 µM,99
CCCS(=O)(=O)Nc1ccc(F)c(C(=O)c2c[nH]c3ncc(-c4ccc(Cl)cc4)cc23)c1F,PDGFRA,,1 µM,< 10
CC/C(=N\NC(=O)NCc1cccc(O)c1)c1ccc(O)c(C)c1O,PDGFRA,,0.1 µM,6.7
CNC(=O)c1cc2c(Oc3ccc(NC(=O)C4(C(=O)Nc5ccc(F)cc5)CC4)cc3)ccnc2cc1OC,PDGFRA,radiometric,1 µM,71
COc1cc2ncnc(Nc3ccc(Oc4ccccc4)c(C)c3C)c2cc1OC,PDGFRA,,1 µM,6
CS(=O)(=O)Nc1cccc(-c2csc(NC(=O)CSc3nc4nccnc4c(=O)n3CCc3ccccc3)n2)c1,PDGFRA,,10 µM,5
COc1cc(-c2cc(-c3ccc(N4CCNCC4)cc3)cnc2N)cc(OC)c1OC,PDGFRA D842V,,0.1 µM,54
CNCc1ccc(-c2cc(-c3nc(-c4ccc(S(=O)(=O)C(C)C)cc4)cnc3N)on2)cc1,PDGFRA,,0.4 µM,0
